We go through seven compounds from article PMC4167792 (Analytical biochemistry, 2013).

As usually defined, the Kd is a measure of binding affinity in units of concentration. Low readings indicate higher affinity, high ones lower affinity.

Several values for one entry are separate records, joined by “and”; a condition that tells them apart may be missing. Equal values may be shown once.

One experiment addresses SIRT6 protein (Gallus gallus, UniProt A0A8V1A309). The experiment in a line: Frontal affinity chromatography on the SIRT6-OT column. Type of experiment: binding, chicken. The settings on record: for Kd: SIRT6-OT column, ammonium acetate 10 mM pH 7.4:methanol 90:10, 0.2 mM NAD+, non-linear regression.
The test system of another experiment is SIRT6. The experiment in a line: Histone deacetylation assay by mass spectrometry on SIRT6-coated magnetic beads. The class given is biochemical, chicken. The settings on record: 10 μM of each compound, H3K9Ac peptide, 0.2 mM NAD+, 4 h at 37°C. An outline of the steps:
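SIRT6 was coupled by its C-terminus to amine-terminated magnetic beads (1 μm). Beads were incubated in 50 μL of 50 mM Tris-HCl pH 8.0, 150 mM NaCl, 1 mM DTT with 5 μg of H3K9Ac peptide (residues 1–21). p-Aminohippuric acid was added as internal standard. The supernatant, taken after magnetic separation, was run on C18 LC-ESI-MS, positive-ion SIM at m/z 922.4 (acetylated) and 908.4 (deacetylated).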

Experiment [1] relates to quercetin binding site of SIRT6. In words: Frontal displacement chromatography of quercetin on the SIRT6-OT column. The arrangement: species or system chicken. The settings on record: 10 μM polyphenol in mobile phase in the presence of 5 μM quercetin. An outline of the steps: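 Full-length chicken SIRT6, expressed in E. coli as a GST fusion, thrombin-cleaved and purified by size exclusion. Coupled inside an open tubular capillary (30 cm × 100 μm i.d.) with EDC/Sulfo-NHS in 100 mM MES pH 5.5, 18 h at 4°C. Frontal runs at room temperature, 0.05 mL min^-1, in 10 mM ammonium acetate pH 7.4:methanol (90:10) with 0.2 mM NAD⁺. ESI-MS detection; retention-volume shift recorded.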

Take `O=c1cc(-c2ccc(O)cc2)oc2cc(O)cc(O)c12` [Apigenin]: the Kd at SIRT6 protein was 1.9 µM and 1.92 µM. For the same compound, in the experiment with SIRT6, the “% inhibition of deacetylation relative to control” value is 39.0 ± 5.9%.
For the compound `O=c1c(O)c(-c2ccc(O)cc2)oc2cc(O)cc(O)c12` [Kaempferol], binding at SIRT6 protein was put at a Kd of 3.88 ± 0.57 µM. Besides, in the experiment on SIRT6, the “% inhibition of deacetylation relative to control” value was determined as 48.6 ± 6.0%.
Compound `O=c1cc(-c2ccc(O)c(O)c2)oc2cc(O)cc(O)c12` [Luteolin] returned a Kd at SIRT6 protein of 1.78 ± 0.64 µM. Also, in the experiment on SIRT6, the “% inhibition of deacetylation relative to control” value is listed as 53.7 ± 17.7%. For the same compound, in experiment [1], the “displacement of quercetin (change in retention)” value was 38.1 min.
Turning to `O=C1C[C@@H](c2ccc(O)cc2)Oc2cc(O)cc(O)c21` [Naringenin], at SIRT6 protein, the Kd was 6.6 µM and 6.62 µM. For the same compound, the “fold decrease in affinity for the SIRT6 protein” value at SIRT6 protein (naringenin vs apigenin (saturation of the C ring double bond)) was found to be 3 fold. Besides, the “% inhibition of deacetylation relative to control” value with SIRT6 is given as 31.0 ± 5.3%.
Turning to `O=c1c(O)c(-c2ccc(O)c(O)c2)oc2cc(O)cc(O)c12` [Quercetin], at SIRT6 protein (2 μM quercetin on SIRT6-OT column), the breakthrough volume is listed as 5.25 mL. In addition, the “midpoint of the breakthrough curve” value on SIRT6 protein (2 μM quercetin on SIRT6-OT column, 0.05 mL/min) worked out at 105 min. In addition, the affinity on SIRT6 protein, expressed as Kd, was 4.09 ± 2.26 µM. Also, the “% inhibition of deacetylation relative to control” value in the experiment with SIRT6 was found to be 46.6 ± 2.3%.
In turn, `O=c1cc(-c2ccc(O)cc2)oc2c([C@@H]3O[C@H](CO)[C@@H](O)[C@H](O)[C@H]3O)c(O)cc(O)c12` [Vitexin] had a Kd at SIRT6 protein of 15.3 µM. Besides, the “% inhibition of deacetylation relative to control” value in the experiment on SIRT6 was determined as 24.9 ± 0.9%. Also, the “displacement of quercetin (change in retention)” value in experiment [1] was 16.5 min.
`O=c1c(-c2ccc(O)cc2)coc2cc(O)cc(O)c12` [genistein, Genistein]: the “displacement of quercetin (change in retention)” value in experiment [1] was 2.5 min.
